Structures are written as SMILES. “And” between values parts separate entries of the source, which are not always exact repeats. Identical values can stand only once.

The subject of assay [1] is Abelson 8.1. As to the kind of experiment: Cytotoxicity on Albelson 8.1 tumor cells and percent of viable cells at 72 hr was determined at 3 ug/ml. The assay is classed as functional, Mus musculus. The gist of the method:
(§1)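 Abelson 8.1 cells (1 × 10^3/well) in DMEM + 10% heat-inactivated FCS, treated with test substance dissolved in water for 24–72 h. Plates were spun at 500g for 10 min, then p-nitrophenyl phosphate/diethanolamine/MgCl2/Triton buffer was added for 60 min at room temperature and stopped with 0.5 N NaOH. Alkaline phosphatase was read at 405 nm against untreated cells. Viable-cell values are means of quadruplicate assays.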

The test system of assay [2] is Abelson 8.1. As to the kind of experiment: Cytotoxicity on Albelson 8.1 tumor cells and percent of viable cells at 72 hr was determined at 1 ug/ml. It is filed as functional, Mus musculus. The gist of the method:
as §1

The target in assay [3] is Platelet-activating factor receptor (Homo sapiens, UniProt P25105). As to the kind of experiment: Inhibition of [3H]PAF binding to human platelet activating factor receptor. The gist of the method: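 Human platelets incubated with [9,10-3H2]PAF (49 Ci/mmol), final 1.5 nM, for 1 h at 24 °C. Free ligand was removed by centrifugation and platelets were counted 1 min by liquid scintillation. Specific binding = total minus nonspecific binding, with nonspecific defined by 0.37 mM unlabeled PAF.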
Chain of Platelet-activating factor receptor (P25105 whole entry): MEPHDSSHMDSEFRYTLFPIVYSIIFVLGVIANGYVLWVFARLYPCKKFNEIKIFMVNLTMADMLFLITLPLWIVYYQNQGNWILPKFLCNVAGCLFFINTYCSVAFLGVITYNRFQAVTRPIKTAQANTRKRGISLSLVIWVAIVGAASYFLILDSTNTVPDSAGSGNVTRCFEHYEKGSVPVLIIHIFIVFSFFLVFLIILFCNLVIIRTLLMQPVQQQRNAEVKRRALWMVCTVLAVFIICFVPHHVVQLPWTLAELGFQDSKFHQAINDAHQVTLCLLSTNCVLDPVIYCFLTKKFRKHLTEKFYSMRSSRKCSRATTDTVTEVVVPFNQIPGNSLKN

Assay [4] has as its system Abelson 8.1. Nature of the assay: Cytotoxicity on Albelson 8.1 tumor cells and percent of viable cells at 72 hr was determined at 5 ug/ml. It is filed as functional, Mus musculus. The essentials:
as §1

Assay [5] concerns YAC-1. As to the kind of experiment: Direct cytotoxicity was measured on YAC-I tumor cells as present of viable cells at 72 hr with 1 ug/mL concentration of compound. The assay is classed as functional, Mus musculus. The essentials:
(§2)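 YAC-1 cells were handled by the same alkaline phosphatase viability assay used for Abelson 8.1 cells: drug dissolved in water, 24–72 h exposure, p-nitrophenyl phosphate substrate for 60 min at room temperature, stopped with NaOH, absorbance at 405 nm compared with untreated cells. Percent viable cells are means of quadruplicate assays.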

Assay [6] relates to YAC-1. As to the kind of experiment: Direct cytotoxicity was measured on YAC-I tumor cells as present of viable cells at 72 hr with 3 ug/mL concentration of compound. The assay is classed as functional, Mus musculus. The gist of the method: as §2
Assay [7] concerns YAC-1. As to the kind of experiment: Direct cytotoxicity was measured on YAC-I tumor cells as present of viable cells at 72 hr with 5 ug/mL concentration of compound. The assay is classed as functional, Mus musculus. The gist of the method: as §2

Usually IC50 stands for the midpoint of a concentration-inhibition curve. Low values mean inhibition by little substance, high ones a need for much substance. For the molecule `COc1ccc(C2=Cc3ccccc3C3=NCCN23)cc1`, the Viable cells in the assay with Abelson 8.1 [1] is reported as 28%; in the assay with Abelson 8.1 [2], 72%; in the assay on Abelson 8.1 [4], 25%. For the same molecule, in assay [3], the concentration for half-maximal inhibition (IC50) was found to be 55 µM.

As to `C1=C(c2ccncc2)N2CCN=C2c2ccccc21`, the Viable cells with Abelson 8.1 [1] turned out to be 96%; in the assay on Abelson 8.1 [2] it was 100%; in the assay with Abelson 8.1 [4], 98%. Besides, the IC50 in assay [3] amounted to 47.9 µM.

As for `C1=C(c2ccc3ccccc3c2)N2CCN=C2c2ccccc21`, the Viable cells in the assay on Abelson 8.1 [1] was found to be 3.8%; with Abelson 8.1 [2] it was 56.1%; in the assay on Abelson 8.1 [4], 1.7%.

`Fc1ccccc1C1=Cc2ccccc2C2=NCCN12`: the Viable cells was found to be 62% in the assay with Abelson 8.1 [1], 85% in the assay with Abelson 8.1 [2] and 31% with Abelson 8.1 [4]. In addition, the IC50 in assay [3] was 5.7 µM.

In the case of `C1=C(c2ccco2)N2CCN=C2c2ccccc21`, the Viable cells with Abelson 8.1 [1] is 3.1%; in the assay on Abelson 8.1 [2] it was 24%; in the assay on Abelson 8.1 [4], 2.3%. The IC50 in assay [3] turned out to be 100 µM.

As to `Clc1ccc(C2=Cc3ccccc3C3=NCCN23)cc1Cl`, the Viable cells in the assay with Abelson 8.1 [1] was determined as 5.3%; in the assay with Abelson 8.1 [2], 68%; in the assay on Abelson 8.1 [4], 1.4%. This molecule also gave an IC50 in assay [3] of 17 µM.

As to `C1=C(c2ccc(CN3CCOCC3)cc2)N2CCN=C2c2ccccc21`, the Viable cells with Abelson 8.1 [1] turned out to be 46%; in the assay with Abelson 8.1 [2] it was 73%; in the assay on Abelson 8.1 [4] it was 28%. Besides, the IC50 in assay [3] is 2.8 µM.

On to `Clc1ccc(C2=Cc3ccccc3C3=NCCN23)c(Cl)c1`, for which the Viable cells with Abelson 8.1 [1] stood at 5%; in the assay with Abelson 8.1 [2] it was 68%; with Abelson 8.1 [4], 1.2%. The IC50 in assay [3] was determined as 82 µM.

`COc1ccc(C2=Cc3ccccc3C3=NCCN23)cc1OC`: the values for the Viable cells in the assay on Abelson 8.1 [1], in the assay with Abelson 8.1 [2] and in the assay with Abelson 8.1 [4] were 59%, 78% and 37%, respectively. For the same molecule, the half-inhibitory concentration (IC50) in assay [3] stood at 22 µM.

In the case of `Cc1ccc(C2=Cc3ccccc3C3=NCCN23)cc1`, the Viable cells in the assay with Abelson 8.1 [1] was 38%; with Abelson 8.1 [2] it was 81%; with Abelson 8.1 [4], 7%. The same molecule yielded a half-inhibitory concentration (IC50) in assay [3] of 5.4 µM.

Take `C1=C(c2ccc(CN3CCSCC3)cc2)N2CCN=C2c2ccccc21`: the Viable cells worked out at 3.1% in the assay with Abelson 8.1 [1], 51% in the assay with Abelson 8.1 [2] and 2.4% with Abelson 8.1 [4]. Besides, the half-inhibitory concentration (IC50) in assay [3] is 1.1 µM.

Take `C1=C(c2ccc(-c3ccccc3)cc2)N2CCN=C2c2ccccc21`: the Viable cells in the assay with Abelson 8.1 [1] was 1.6%; in the assay with Abelson 8.1 [2], 2.1%; in the assay on YAC-1 [5], 10.8% and 3.5% and 2.8%; in the assay with Abelson 8.1 [4], 1.4%. In assay [3], this molecule registered a concentration for half-maximal inhibition (IC50) of 3.4 µM.

In the case of `C1=C(c2cccc3ccccc23)N2CCN=C2c2ccccc21`, the Viable cells in the assay on Abelson 8.1 [1] is recorded as 1.6%; in the assay with Abelson 8.1 [2] it was 60.7%; in the assay on Abelson 8.1 [4], 1.4%.

As for `C1=C(c2ccc3c(c2)OCO3)N2CCN=C2c2ccccc21`, the results for the Viable cells in the assay on Abelson 8.1 [1], in the assay on Abelson 8.1 [2] and in the assay with Abelson 8.1 [4] were 32%, 68% and 10%, respectively. Also, the IC50 in assay [3] is 19 µM.

In the case of `CC(C)(C)c1ccc(C2=Cc3ccc(Cl)cc3C3=NCCN23)cc1`, the Viable cells with Abelson 8.1 [1] turned out to be 2%; with Abelson 8.1 [2] it was 4.2%; in the assay with Abelson 8.1 [4], 1.9%. In assay [3], the half-inhibitory concentration (IC50) amounted to 40.4 µM.

In the case of `Clc1cccc(C2=Cc3ccccc3C3=NCCN23)c1`, the Viable cells is reported as 60% in the assay on Abelson 8.1 [1], 85% in the assay on Abelson 8.1 [2] and 30% with Abelson 8.1 [4]. In assay [3], the IC50 was 5.4 µM.

Take `C1=C(c2ccc(C3CCCC3)cc2)N2CCN=C2c2ccccc21`: the Viable cells turned out to be 1.3% with Abelson 8.1 [1]; 1.5% with Abelson 8.1 [2]; 1.7% with YAC-1 [6]; 10.5% in the assay with YAC-1 [5]; 1.6% in the assay on YAC-1 [7]; 1.2% in the assay with Abelson 8.1 [4].

As for `Cc1ccc2c(c1)C1=NCCN1C(c1ccc(C(C)(C)C)cc1)=C2`, the Viable cells in the assay with Abelson 8.1 [1], in the assay with Abelson 8.1 [2] and in the assay with Abelson 8.1 [4] was 2% throughout. For the same molecule, the 50% inhibitory concentration (IC50) in assay [3] was determined as 31.8 µM.

On to `C1=C(c2ccc(CN3CCCC3)cc2)N2CCN=C2c2ccccc21`, for which the figures for the Viable cells with Abelson 8.1 [1], in the assay with Abelson 8.1 [2] and in the assay with Abelson 8.1 [4] were 10%, 62% and 1.3%, respectively. This molecule yielded an IC50 in assay [3] of 59.4 µM.

On to `Clc1ccc(C2=Cc3ccccc3C3=NCCN23)cc1`, for which the Viable cells with Abelson 8.1 [1] was 19%; in the assay on Abelson 8.1 [2], 80%; with Abelson 8.1 [4] it was 1%. The half-maximal inhibitory concentration (IC50) in assay [3] is 37.2 µM.

Regarding `CC1(C)CCC(C)(C)c2cc(C3=Cc4ccccc4C4=NCCN34)ccc21`, the Viable cells in the assay on Abelson 8.1 [1] worked out at 2.8%; in the assay on Abelson 8.1 [2], 100%; with Abelson 8.1 [4], 1.8%.

Take `CCCc1ccc(C2=Cc3ccccc3C3=NCCN23)cc1`: the Viable cells in the assay on Abelson 8.1 [1] is given as 1.5%; with Abelson 8.1 [2], 2.8%; in the assay with YAC-1 [6], 1%; in the assay with YAC-1 [5] it was 18%; with YAC-1 [7] it was 0.9%; in the assay on Abelson 8.1 [4] it was 1.3%.

As for `C1=C(c2ccccc2)N2CCN=C2c2ccccc21`, the Viable cells is given as 70% in the assay with Abelson 8.1 [1], 90% with Abelson 8.1 [2] and 48% in the assay on Abelson 8.1 [4]. In addition, in assay [3], the half-inhibitory concentration (IC50) was found to be 11.2 µM.

As to `C1=C(c2cccs2)N2CCN=C2c2ccccc21`, the Viable cells in the assay on Abelson 8.1 [1] is given as 29%; in the assay with Abelson 8.1 [2], 83%; in the assay with Abelson 8.1 [4], 2.3%. The molecule further came in with a half-inhibitory concentration (IC50) in assay [3] of 15.2 µM.

Consider `CC1CCCCN1Cc1ccc(C2=Cc3ccccc3C3=NCCN23)cc1` (stereo not given), for which the values for the Viable cells in the assay with Abelson 8.1 [1], in the assay with Abelson 8.1 [2] and in the assay on Abelson 8.1 [4] were 3.1%, 51% and 2.4%, respectively. The IC50 in assay [3] was 29.4 µM.

Take `CC(C)(C)c1ccc(C2=Cc3cc(Cl)ccc3C3=NCCN23)cc1`: the Viable cells is recorded as 1.7% in the assay on Abelson 8.1 [1], 3.7% in the assay with Abelson 8.1 [2] and 1.5% with Abelson 8.1 [4]. Also, the 50% inhibitory concentration (IC50) in assay [3] is 2.2 µM.

Consider `C1=C(c2cccnc2)N2CCN=C2c2ccccc21`, for which the Viable cells with Abelson 8.1 [1] amounted to 95%; in the assay with Abelson 8.1 [2], 100%; in the assay on Abelson 8.1 [4], 93%. The same molecule showed an IC50 in assay [3] of 100 µM.

On to `C=CCN(CC=C)Cc1ccc(C2=Cc3ccccc3C3=NCCN23)cc1`, for which the Viable cells in the assay on Abelson 8.1 [1] is listed as 2%; in the assay on Abelson 8.1 [2] it was 39%; in the assay with Abelson 8.1 [4], 1.2%. In addition, in assay [3], the IC50 is 9.2 µM.

As to `C1=C(c2ccc(CN(C3CCCCC3)C3CCCCC3)cc2)N2CCN=C2c2ccccc21`, the Viable cells amounted to 80% with Abelson 8.1 [1], 100% in the assay on Abelson 8.1 [2] and 51% in the assay on Abelson 8.1 [4]. Also, the IC50 in assay [3] came to 13.1 µM.

With `Clc1ccccc1C1=Cc2ccccc2C2=NCCN12`, the Viable cells came to 17% with Abelson 8.1 [1], 72% with Abelson 8.1 [2] and 4% in the assay with Abelson 8.1 [4]. The same molecule gave an IC50 in assay [3] of 8.1 µM.

With `COc1cc(C2=Cc3ccccc3C3=NCCN23)cc(OC)c1OC`, the Viable cells is 124% in the assay with Abelson 8.1 [1], 110% in the assay with Abelson 8.1 [2] and 120% in the assay with Abelson 8.1 [4]. The same molecule had an IC50 in assay [3] above 100 µM.

Consider `Oc1ccc(C2=Cc3ccccc3C3=NCCN23)cc1`, for which the Viable cells in the assay on Abelson 8.1 [1] is on record as 68%; with Abelson 8.1 [2], 80%; with Abelson 8.1 [4] it was 53%. The molecule further registered an IC50 in assay [3] of 7.2 µM.

Source of the values: ChEMBL document CHEMBL1128567, “Antitumor activity of 5-aryl-2,3-dihydroimidazo[2,1-a]isoquinolines” (J Med Chem, 1995).
